High-throughput results (PubChem)
This is a sample that favours compounds with a hit; in the whole collection about 2.1% have one here.
miR-122 sensor – blocks miR-122 activity in Huh7 sensor cells; AID 602342; Huh7 miR-122 Renilla luciferase sensor, 48 h; neutral wells = 0, positive control = 100; activation (reporter increase), % at 12.5 µM; hit rate 0.3% among 340,000;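 active = mean replicate activation score at least 90 and every replicate individually at or above 90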;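 also: higher luciferase means less miR-122 activity so hits act as miR-122 inhibitors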
CAL PDZ FP-1 – human CAL PDZ-peptide interaction inhibition; Q9HD26; purified CAL PDZ, TMR-peptide fluorescence polarization, 1 h; inhibition, % at 20 µM; hit rate 0.02% among 330,000;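 active = highest replicate inhibition of at least 40%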;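 also: plate controls were DMSO neutral control wells for no effect and unlabeled competitor peptide control wells for full effect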
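Test system: tagged CAL PDZ domain / Buffer or medium: sodium phosphate/NaCl buffer pH 7.4 with TCEP, IgG, Thesit / Reagent: TMR-labelled reporter peptide T*-PRC34 bound in PDZ groove / Compound dosing: single point, 20 µM / Schedule: 1 h incubation at room temperature before polarization reading / Technique: fluorescence polarization (mP) / Benchmarks: unlabelled peptide, DMSO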
ARNT-TACC3 inh – disruptors of human ARNT/TACC3 interaction; AlphaScreen His-ARNT PAS-B/GST-TACC3 binding, luminescence; TACC3 fragment carries E629A point mutation; inhibition, % at 9.99 µM; AID 623870; hit rate 0.66% among 390,000;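 active = mean inhibition of replicates at least 50% and at least half of replicates each reaching 50%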;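 also: 0% = complete ARNT plus TACC3 wells and 100% = ARNT alone without TACC3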
SR-BI DiI-HDL act – activators of SR-BI mediated HDL lipid uptake | CHO ldlA[mSR-BI] cells, DiI-HDL uptake fluorescence, 3 h; 100 = double the neutral-control signal | activation, % at 12.5 µM | hit rate 0.096% among 320,000;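 active = mean replicate activation of at least 60% and every replicate at or above 60%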;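 also: 0% = median plate neutral-control signal and 100% = twice that signal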
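Assay system: LDL receptor-deficient CHO ldlA cells overexpressing murine SR-BI / Medium: BSA-supplemented, HEPES-buffered Ham's F12, pH 7.4 / Probe or stimulus: DiI-labelled HDL at 10 µg/mL final / Timing: compound with DiI-HDL co-incubation, 3 h at 37 °C / Technique: bottom-read cell fluorescence after medium removal, ex 550/em 595 nm / Measure: HDL uptake via cellular fluorescence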
CAL PDZ FP-2 – CAL PDZ (human) peptide binding inhibition. AID 602252. inhibition, % at 24.9 µM. purified CAL PDZ, TMR-peptide fluorescence polarization, 1 h. hit rate 0.92% among 300,000;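 active = mean inhibition of at least 30% with at least half of replicates also reaching 30%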;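 also: 0% = DMSO neutral control and 100% = excess unlabeled competitor peptide PRC23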
SR-BI HDL uptake – blocks mouse SR-BI lipid uptake from DiI-HDL; ldlA[mSR-BI] CHO cells, DiI-HDL uptake fluorescence, 3 h; inhibition, % at 12.5 µM; hit rate 0.96% among 320,000;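 active = mean replicate inhibition of at least 70% and a set share of replicates each scoring 70 or more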;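 also: 0% = median of neutral control wells and 100% = median of positive control wells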
Target sequence (Q61009 whole entry, looked up): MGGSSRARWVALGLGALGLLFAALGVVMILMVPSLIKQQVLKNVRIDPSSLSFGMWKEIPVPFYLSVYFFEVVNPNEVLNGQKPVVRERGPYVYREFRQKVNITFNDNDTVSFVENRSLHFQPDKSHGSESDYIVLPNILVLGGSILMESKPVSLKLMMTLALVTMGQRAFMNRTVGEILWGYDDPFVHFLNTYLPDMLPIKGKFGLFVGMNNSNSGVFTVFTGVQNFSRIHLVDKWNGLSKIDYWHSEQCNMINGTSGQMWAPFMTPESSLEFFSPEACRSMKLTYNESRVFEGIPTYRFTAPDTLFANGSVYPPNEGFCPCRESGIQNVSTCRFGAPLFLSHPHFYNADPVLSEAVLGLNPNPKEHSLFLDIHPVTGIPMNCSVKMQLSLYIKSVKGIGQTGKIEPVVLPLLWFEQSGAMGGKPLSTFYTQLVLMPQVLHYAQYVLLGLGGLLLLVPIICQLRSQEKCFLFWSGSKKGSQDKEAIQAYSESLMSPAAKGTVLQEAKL
* hit, by the source's call; / = no result shown; + = active, no number; [ ] = remark or other dose.

SMILES | miR-122 sensor | CAL PDZ FP-1 | ARNT-TACC3 inh | SR-BI DiI-HDL act | CAL PDZ FP-2 | SR-BI HDL uptake
COc1ccc(N(C(=O)c2ccco2)S(=O)(=O)c2ccccc2)cc1 | 5 | -3 | 2 | -2 | -4 | 2
Cc1cccc(/C=N/NC(=O)c2ccc3c(c2)OCCO3)c1O | 5 | -4 | 14 | -111 | -5 | 111*
C[C@H](O)C#Cc1ccc([C@H]2[C@@H](CO)N3CCCCN(C(=O)c4ccc(F)cc4)C[C@H]23)cc1 | -15[16.7 µM] | / | -3 | / | / | /
Nc1nc(N)nc(-c2ccccc2O)n1 | 6 | / | 0 | 8 | -4 | -8
CN1CCN(C(=O)c2cc(Cl)cc(Cl)c2)CC1 | 2 | / | 2 | -6 | 64* | 6
C[C@H]1CN([C@@H](C)CO)S(=O)(=O)c2ccc(C3=CCCC3)cc2O[C@H]1CN(C)S(C)(=O)=O | 1[16.7 µM] | / | / | / | / | /
COc1ccc(C)cc1S(=O)(=O)Nc1ccc(F)cc1 | 113* | -2 | 0 | 11 | -1 | -5
CCCCOc1ccc(/C(O)=C(\C#N)c2nc3ccccc3[nH]2)cc1 | 4 | -2 | 2 | -12 | 2 | 12
O=C(N[C@@H]1CC[C@H](CCNC(=O)C2CC2)O[C@@H]1CO)c1ccccn1 | / | / | 0 | / | / | /
Oc1c(C(Nc2ccccn2)c2ccccn2)ccc2cccnc12 (stereo not drawn) | 15 | -3 | / | 2 | -2 | -2
CC(=O)N1CCN(c2ccc(NC(=O)c3ccc4ccccc4c3)cc2)CC1 | -5 | -2 | -2 | -38 | -1 | 38
CCc1ccc(S(=O)(=O)/N=C2/C=C(Sc3ncn[nH]3)C(=O)c3ccccc32)cc1 | / | 28 | 36* | 3 | 5 | -3
CCN(CC)CC(=O)Nn1c(C)nc2c(ncn2-c2ccccc2)c1=O | / | 0 | 8 | 26 | 51* | -26
O=C(N/N=C/c1cc([N+](=O)[O-])ccc1O)c1cccc(N2CCCC2=O)c1 | / | -1 | 78* | -117 | / | 117*
CCOC(=O)CSc1nc(N2CCOCC2)c2c(c1C#N)CC(C)(C)OC2 | -7 | -2 | -5 | 416* | 0 | -416
COc1cccc(S(=O)(=O)Nc2ccc3c(c2)[C@H]2C[C@H](CC(=O)NCc4ccccc4F)O[C@@H](CO)[C@H]2O3)c1 | 8[16.7 µM] | / | -2 | / | / | /
O=C(C[C@H]1CC[C@@H]2[C@H](COC[C@@H](O)CN2S(=O)(=O)c2ccccc2Cl)O1)NCc1ccccc1Cl | 8[16.7 µM] | / | -2 | / | / | /
C/C(=N/NC(=O)c1ccncc1)c1ccc(NC(=O)c2ccc(Cl)cc2Cl)cc1 | -6 | 2 | -2 | -31 | -8 | 31
C[C@@H]1CN([C@@H](C)CO)C(=O)c2cc(NC(=O)CCC(F)(F)F)ccc2O[C@@H](C)CCCCO[C@H]1CN(C)Cc1ccccc1 | 12[16.7 µM] | / | / | / | / | /
O=C(COC(=O)c1cc(=O)c2ccccc2o1)NCc1ccccc1 | -14 | -1 | 0 | 23 | 50* | -23
CCOC(=O)/C(=C/C=C1\Sc2cc(OCC)c(OCC)cc2N1CC)C(C)=O | / | 1 | 51* | -78 | -1 | 78*
C[C@H]1CCCCO[C@@H](CN(C)S(=O)(=O)c2ccccc2)[C@@H](C)CN([C@@H](C)CO)C(=O)c2cc(NS(=O)(=O)c3ccc(F)cc3)ccc2O1 | -13[16.7 µM] | / | -9 | / | / | /
On1ccccc1=S | 0 | 0 | + | 15 | -11 | -15
C/C(CCc1ccc2c(c1)OCO2)=N\N=C1\NC(=O)CC(C(=O)Nc2ccccc2F)S1 (stereo not drawn) | / | -2 | 1 | -73 | 0 | 73*
COc1ccc(NC(=O)c2cc(C(C)C)on2)c(OC)c1 | 0 | -1 | -5 | / | / | /
SMILES | miR-122 sensor | CAL PDZ FP-1 | ARNT-TACC3 inh | SR-BI DiI-HDL act | CAL PDZ FP-2 | SR-BI HDL uptake
Cc1cccc(-n2cnc(C(=O)NNC(=S)Nc3ccc(Cl)cc3)c2)n1 | 0 | -2 | 67* | 0 | -4 | 0
NCCCNC(=O)c1ccc(/C=N/O)nc1 | -13 | -1 | 78* | 18 | 0 | -18
Cc1cc(Br)ccc1-n1[nH]c(C)c(C=Nc2cccc3nsnc23)c1=O | -1 | -2 | 11 | -77 | 8 | 77*
CCOc1ccc(NC(=O)CN(C)C(=O)c2ccc3[nH]c4c(c3c2)CC(C)CC4)cc1OCC (stereo not drawn) | -3 | 0 | 1 | / | -5 | /
CCCCCC/C=N/Nc1nnc(Cc2ccc(OC)c(OC)c2)c(=O)[nH]1 | -2 | 0 | 54* | -4 | -3 | 4
O=C(NCC[C@@H]1CC[C@@H](NC(=O)c2ccc3c(c2)OCO3)[C@H](CO)O1)Nc1ccc(Cl)cc1 | / | / | 2 | / | / | /
Nc1c(Cl)cc(C2=NCCn3nc4ccccc4c32)cc1Cl | / | -2 | 7 | -73 | -3 | 73*
COCCC(=O)N1CCc2c([nH]c3ccccc23)C1C(C)(C)C (stereo not drawn) | -2 | -1 | -7 | -2 | / | 2
COc1ccc(NC(=O)c2cccc(N3C(=O)NC4CC3(C)Oc3ccccc34)c2)cc1 (stereo not drawn) | -6 | / | -1 | -34 | -7 | 34
CCOc1ccc(-c2c(C(=O)N/N=C/c3ccc(C)cc3)nnn2-c2nonc2N)cc1 | / | 0 | -3 | -44 | -1 | 44
CCOC(=O)C(C)Sc1ncnc2c1c(-c1ccccc1)cn2-c1ccc(OC)cc1 (stereo not drawn) | 5 | 0 | -26 | -29 | -4 | 29
CCCCNC(=O)CSc1nc2ccc(N3CCOCC3)cc2c(=O)n1CCc1ccccc1 | -2 | -3 | -6 | -21 | -2 | 21
Cc1ccc2[nH]c3nc(SCCN4CCOCC4)nnc3c2c1 | 5 | -1 | 3 | 29 | -3 | -29
Oc1c(Br)cc(Br)cc1/C=N/NC(=S)N[C@H]1CC2C=CC1C2 (stereo partly drawn) | 7 | 0 | 12 | -78 | 1 | 78*
Cc1ccc2nc(NNC(=O)c3ccc4c(c3)OCCO4)sc2c1 | -7 | -2 | -2 | 23 | / | -23
O=C(Nc1nc(-c2cccc3ccccc23)cs1)c1ccc2c(c1)S(=O)(=O)c1ccccc1C2=O | 17 | -1 | / | -73 | -1 | 73*
Cc1onc(-c2ccccc2)c1C(=O)Nc1sc2c(c1C#N)CCC(C)C2 (stereo not drawn) | / | -2 | 3 | -72 | -1 | 72*
Cc1cc(O)c(Sc2ccc(Cl)cc2)c(=O)[nH]1 | / | 1 | 0 | 13 | 55* | -13
O=C(Nc1cccc(F)c1)N1C[C@@H]2[C@H](c3ccccc31)[C@H](CO)N2C(=O)c1cccnc1 | -4[16.7 µM] | / | -15 | / | / | /
CNC(=O)C[C@H]1CC[C@@H]2[C@H](COc3ccc(NC(=O)Nc4ccc(Cl)cc4)cc3C(=O)N2C)O1 | 0[16.7 µM] | / | 2 | / | / | /
Cc1c(C(=O)Oc2cccc3cccnc23)oc2ccccc12 | 2 | 0 | 22 | -13 | 39* | 13
CC1(C(=O)OCC(=O)NC(=O)NCc2ccccc2)CC1(Cl)Cl (stereo not drawn) | 0 | -4 | -6 | 62* | 3 | -62
